The record followed here is ChEMBL document CHEMBL1148978, “Lignan derivatives and a norditerpene from the seeds of Vitex negundo” (J Nat Prod, 2004).

The test system of test [1] is Radical scavenging activity. In words: Antioxidant activity assessed as DPPH radical scavenging activity at 0.02 mM. The test is classed as functional. A digest of the protocol:
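Sample in EtOH (0.02 mM final) added to 0.1 M acetate buffer pH 5.5 plus 0.5 mM DPPH in EtOH. Mixture stood 30 min at room temperature. Modified from a published DPPH method.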

Test [2] can be described thus: Antioxidant activity assessed as inhibition of lipid peroxidation at 0.5 mM after 5 days by ferric-thiocyanate method. The test is classed as functional. A digest of the protocol: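 Linoleic acid peroxidation: 2.51% linoleic acid in EtOH mixed with 0.05 M phosphate buffer pH 7.0, EtOH and water. Sample added from 10 mM EtOH stock, 0.5 mM final. Capped vial kept in dark at 40 °C for 5 days. Aliquot diluted in 75% EtOH, ammonium thiocyanate and ferrous chloride in HCl added, A500 read after 3 min. Blank lacks compound.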

Active and inactive are the calls of the source. The rule behind the calls is not given here.

Regarding `COc1cc([C@H]2c3cc(O)c(OC)cc3C=C(C=O)[C@@H]2CO)ccc1O`, the outcome in test [1] and in test [2] was Active.

For `COc1cc(-c2c3c(cc4cc(OC)c(O)cc24)C(=O)OC3)ccc1O`, the outcome in test [1] and in test [2] was Active.

`COc1cc(-c2c(O)c(C=O)cc3cc(OC)c(O)cc23)ccc1O`: the outcome in test [1] and in test [2] was Active.

On to `COc1cc([C@H]2c3c(ccc(O)c3OC)C=C(C=O)[C@@H]2CO)ccc1O`, for which the outcome in test [1] and in test [2] was Active.

Regarding `COc1cc(-c2c3c(cc4cc(OC)c(O)cc24)C(=O)NC3)ccc1O`, the result in test [1] and in test [2] was Active.

As to `COc1cc(-c2cc(C=O)cc3cc(OC)c(O)cc23)ccc1O`, the outcome in test [1] and in test [2] was Active.
